Data reported in ChEMBL document CHEMBL3351816, “Structure-based optimization of a peptidyl inhibitor against calcineurin-nuclear factor of activated T cell (NFAT) interaction” (J Med Chem, 2014).
Active and inactive are the calls of the source. No cut-off for these calls is given here. Numbered stars: 1 amine (or outer) side, 2 acyl side, 3 side chain; on linkers, the order of the positions; unused ones are H or OH. Square brackets hold non-standard residues; d marks the D form. Peptide text beside a SMILES is read from it. X1 = CC1(C)SC[C@@H](C(=O)[*:2])N1[*:1]; Tle = CC(C)(C)[C@H](N)C(=O)O

How the values were obtained:
[1] = Binding affinity to GST-calcineurin fusion protein substrate docking site (unknown origin) expressed in Escherichia coli BL21 cells by fluorescence anisotropy assay; set-up: species or system Homo sapiens
Outline: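 GST–CN fusion expressed in E. coli BL21, glutathione-Sepharose purified. FA read at ex 485/em 525 nm; KD from fitting FA versus CN concentration with correction for fluorophore–protein interaction.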

[2] = (§1) Inhibition of FITC-labelled […] binding to calcineurin (unknown origin) by modified fluorescence anisotropy assay; set-up: species or system Homo sapiens
Homo sapiens = organism: Homo sapiens; assay: as §1
HeLa = assay: Inhibition of calcineurin in human HeLa cells assessed as blocked of GFP-NFAT translocation at 500 nM prior to ionomycin treatment by fluorescence based confocal microscopy in presence of ionomycin; assay type: cell-based
Outline: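 HeLa cells stably expressing GFP–NFAT1 pretreated with R11-conjugated peptide (500 nM), then stimulated with ionomycin. Time-lapse live-cell confocal imaging; increase in nuclear fluorescence after 10 min ionomycin compared with inhibitor-free control (100%). Mean ± SD from at least 30 cells; two-tailed t test.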

[3] = Half life in 25% human serum at 37 degC; assay type: ADME
Outline: (§2)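 Peptides were incubated in diluted human serum (25%) at 37 °C for up to 6 h. The amount of intact peptide remaining was monitored over time by HPLC.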

Serum [4] = assay: Drug metabolism in 25% human serum at 37 degC at 6 hrs; assay type: ADME, cell-free; outline: as §2
[5] = target: Tyrosine-protein phosphatase non-receptor type 6 (Homo sapiens, UniProt P29350); assay: Binding affinity to SHP1 (unknown origin)
[6] = target: Growth factor receptor-bound protein 2 (Homo sapiens) (UniProt P62993); assay: Binding affinity to SH2 domain of Grb2 (unknown origin)
[7] = target: T1, Tyrosine-protein phosphatase non-receptor type 1 (Homo sapiens, UniProt P18031); assay: Binding affinity to PTP1B (unknown origin)
T1 sequence (P18031 whole entry): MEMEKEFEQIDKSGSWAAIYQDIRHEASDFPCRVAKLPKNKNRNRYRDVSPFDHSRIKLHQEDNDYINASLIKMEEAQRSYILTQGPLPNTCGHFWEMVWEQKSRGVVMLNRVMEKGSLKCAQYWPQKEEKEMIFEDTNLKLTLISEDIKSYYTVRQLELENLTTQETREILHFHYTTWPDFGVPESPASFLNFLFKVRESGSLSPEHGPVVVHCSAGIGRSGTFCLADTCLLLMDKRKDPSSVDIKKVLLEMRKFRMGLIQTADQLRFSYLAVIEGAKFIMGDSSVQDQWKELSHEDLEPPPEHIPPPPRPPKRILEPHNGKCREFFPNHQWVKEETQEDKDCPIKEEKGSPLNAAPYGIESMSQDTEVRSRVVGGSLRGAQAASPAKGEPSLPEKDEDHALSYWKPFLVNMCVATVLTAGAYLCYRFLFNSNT

Albumin = Albumin (Bos taurus, UniProt P02769); assay: Binding affinity to bovine serum albumin; assay type: ADME; conditions: cattle, isolated protein
[8] = system: GTPase KRas (Homo sapiens), P01116 [G12V]; assay: Binding affinity to K-Ras G12V mutant (unknown origin)
Serum [9] = assay: Drug metabolism in 25% human serum assessed as compound remaining at 37 degC; assay type: ADME, cell-free
Outline: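 Peptide incubated in human serum diluted to 25% at 37 °C; remaining intact peptide quantified by HPLC over time up to 6 h.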

Sequence of Tyrosine-protein phosphatase non-receptor type 6 (P29350 whole entry, the tested form may be a part): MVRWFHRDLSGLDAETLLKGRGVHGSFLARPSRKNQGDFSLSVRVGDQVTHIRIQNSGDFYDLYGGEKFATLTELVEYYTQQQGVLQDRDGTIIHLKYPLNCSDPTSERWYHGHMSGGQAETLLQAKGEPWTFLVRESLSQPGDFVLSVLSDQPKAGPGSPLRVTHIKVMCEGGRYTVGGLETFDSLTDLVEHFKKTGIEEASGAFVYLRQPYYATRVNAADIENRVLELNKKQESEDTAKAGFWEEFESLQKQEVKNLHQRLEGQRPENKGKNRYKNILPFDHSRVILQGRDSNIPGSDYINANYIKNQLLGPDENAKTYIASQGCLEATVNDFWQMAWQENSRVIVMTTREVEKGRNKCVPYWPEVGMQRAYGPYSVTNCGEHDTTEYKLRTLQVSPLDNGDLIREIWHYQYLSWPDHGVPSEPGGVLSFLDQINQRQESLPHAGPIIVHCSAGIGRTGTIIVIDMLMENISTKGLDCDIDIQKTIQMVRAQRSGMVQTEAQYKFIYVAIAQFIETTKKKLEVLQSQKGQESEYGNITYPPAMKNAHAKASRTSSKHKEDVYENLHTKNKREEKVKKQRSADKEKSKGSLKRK
Sequence of GTPase KRas (Homo sapiens), P01116 [G12V] (P01116 whole entry G12V): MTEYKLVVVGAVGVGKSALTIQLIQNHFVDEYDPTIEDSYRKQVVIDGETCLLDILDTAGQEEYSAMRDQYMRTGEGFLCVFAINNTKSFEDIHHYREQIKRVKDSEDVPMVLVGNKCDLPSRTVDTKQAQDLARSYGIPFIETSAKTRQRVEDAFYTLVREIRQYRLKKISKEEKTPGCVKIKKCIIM
Sequence of Growth factor receptor-bound protein 2 (Homo sapiens) (P62993 whole entry, looked up, the tested form may be a part): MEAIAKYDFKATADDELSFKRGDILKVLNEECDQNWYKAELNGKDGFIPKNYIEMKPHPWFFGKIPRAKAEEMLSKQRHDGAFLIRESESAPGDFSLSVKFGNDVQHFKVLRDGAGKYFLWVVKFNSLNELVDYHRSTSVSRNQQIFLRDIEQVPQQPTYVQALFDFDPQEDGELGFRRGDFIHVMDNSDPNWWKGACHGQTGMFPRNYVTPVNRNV
Sequence of Albumin (P02769 whole entry): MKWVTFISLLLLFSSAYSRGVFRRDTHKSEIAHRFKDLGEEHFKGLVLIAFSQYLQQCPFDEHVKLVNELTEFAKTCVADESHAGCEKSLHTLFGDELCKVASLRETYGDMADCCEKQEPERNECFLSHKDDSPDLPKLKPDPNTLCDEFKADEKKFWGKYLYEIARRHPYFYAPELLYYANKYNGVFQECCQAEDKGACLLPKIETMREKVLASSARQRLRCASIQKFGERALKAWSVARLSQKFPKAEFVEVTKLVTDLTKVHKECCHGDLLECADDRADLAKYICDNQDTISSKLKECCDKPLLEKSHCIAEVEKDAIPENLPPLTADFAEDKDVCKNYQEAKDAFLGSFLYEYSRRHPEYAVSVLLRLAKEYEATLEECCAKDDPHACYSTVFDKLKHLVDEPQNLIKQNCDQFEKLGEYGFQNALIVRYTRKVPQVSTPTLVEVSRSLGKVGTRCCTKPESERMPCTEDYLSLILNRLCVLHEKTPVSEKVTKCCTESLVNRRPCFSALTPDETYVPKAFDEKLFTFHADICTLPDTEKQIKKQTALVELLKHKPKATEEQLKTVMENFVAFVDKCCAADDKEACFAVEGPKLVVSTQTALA

CC[C@H](C)[C@H](NC(=O)[C@@H](NC(=O)[C@@H](NC(=O)[C@@H](NC(=O)[C@@H]1CCCN1C(=O)[C@H](Cc1cnc[nH]1)NC(=O)[C@@H]1CCCN1C(=O)CN)C(C)(C)C)[C@@H](C)CC)C(C)(C)C)C(=O)N[C@H](C(=O)NCC(=O)N1CCC[C@H]1C(=O)N[C@@H](Cc1cnc[nH]1)C(=O)N[C@@H](CCC(=O)O)C(=O)N[C@@H](CCC(=O)O)C(=O)O)[C@@H](C)O (H-GPHP[Tle]I[Tle]ITGPHEE-OH)
Kd [1]: 43 nM | IC50 [2]: 280 nM | inhibition (Homo sapiens): Dose-dependent effect

CCCOC(=O)CNC(=O)[C@H](CCC(=O)O)NC(=O)[C@H](CCC(=O)O)NC(=O)[C@H](Cc1cnc[nH]1)NC(=O)[C@@H]1CSC(C)(C)N1C(=O)CNC(=O)[C@@H](NC(=O)[C@@H](NC(=O)[C@@H](NC(=O)[C@@H](NC(=O)[C@@H](NC(=O)[C@@H]1CCCN1C(=O)[C@H](Cc1cnc[nH]1)NC(=O)[C@@H]1CCCN1C(=O)CNC(=O)CCSSC[C@H](NC(=O)[C@H](CCCNC(=N)N)NC(=O)[C@H](CCCNC(=N)N)NC(=O)[C@H](CCCNC(=N)N)NC(=O)[C@H](CCCNC(=N)N)NC(=O)[C@H](CCCNC(=N)N)NC(=O)[C@H](CCCNC(=N)N)NC(=O)[C@H](CCCNC(=N)N)NC(=O)[C@H](CCCNC(=N)N)NC(=O)[C@H](CCCNC(=N)N)NC(=O)[C@H](CCCNC(=N)N)NC(=O)[C@H](CCCNC(=N)N)NC(C)=O)C(N)=O)C(C)(C)C)[C@@H](C)CC)C(C)(C)C)[C@@H](C)CC)[C@@H](C)O
inhibition (HeLa): 95%

H-GPHAVAVAAGPHEE-OH
Kd [1]: > 200000 nM

CC[C@H](C)[C@H](NC(=O)[C@@H](NC(=O)[C@@H]1CCCN1C(=O)[C@H](Cc1cnc[nH]1)NC(=O)[C@@H]1CCCN1C(=O)CN)C(C)C)C(=O)N[C@H](C(=O)N[C@H](C(=O)N[C@H](C(=O)NCC(=O)N1CCC[C@H]1C(=O)N[C@@H](Cc1cnc[nH]1)C(=O)N[C@@H](CCC(=O)O)C(=O)N[C@@H](CCC(=O)O)C(=O)O)C(C)O)[C@@H](C)CC)C(C)C (stereo not given in full)
Kd [1]: 477 nM | half-life [3]: 1 h | Stability (Serum [4]): Unstable | IC50 [2]: 4100 nM | inhibition (Homo sapiens): Dose-dependent effect

CC[C@H](C)[C@H](NC(=O)[C@@H](NC(=O)[C@@H](NC(=O)[C@@H](NC(=O)[C@@H]1CCCN1C(=O)[C@H](Cc1cnc[nH]1)NC(=O)[C@@H]1CCCN1C(=O)CN)C(C)(C)C)[C@@H](C)CC)C(C)(C)C)C(=O)N[C@H](C(=O)NCC(=O)N1[C@H](C(=O)N[C@@H](Cc2cnc[nH]2)C(=O)N[C@@H](CCC(=O)O)C(=O)N[C@@H](CCC(=O)O)C(=O)O)CSC1(C)C)[C@@H](C)O (H-GPHP[Tle]I[Tle]ITG[X1]HEE-OH)
Kd [1]: 2.6 nM | IC50 [2]: 110 nM | inhibition (Homo sapiens): Dose-dependent effect | inhibition (HeLa): 95% | Kd [5]: > 15000 nM | Activity [6]: inactive | Kd [7]: 9000 nM | Activity (Albumin): Not Active | Activity [8]: inactive | Stability (Serum [9]): 60%
